# Experimental data from different studies.
# Each line is one published result; the experiments were not run side by side.
# Target: Cyclin-dependent kinase 11B (CDK11B, Homo sapiens, UniProt P21127)
# Method: competition with immobilised ligand
SMILES,observed,concentration,remaining binding [%]
C[C@H]1CCN(c2nccc(-c3cnn4ncccc34)n2)C1,binding,1 µM,90
COc1cnc(Nc2cccc(S(N)(=O)=O)c2)nc1N1CCN(c2ccccc2)C(=O)C1,binding,1 µM,100
O=C(c1ccc(Nc2ncc(Cl)c(-c3cc4ccccc4s3)n2)cc1)N1CCC(N2CCCC2)CC1,binding,1 µM,80
Cc1c(NC(=O)c2cc(C(N)=O)nc3cc(F)ccc23)c(C(F)(F)F)nn1Cc1ccc(C#N)cc1,cell-free assay,1 µM,94
c1cncc(-c2cccc(Nc3nccc(NC4CCCCC4)n3)c2)c1,binding,10 µM,80
CN(C)c1nccc(-c2cnc3ncccn23)n1,binding,1 µM,100
O=C(NC[C@@H]1[C@H]2CN(C(=O)OCc3cc(C(F)(F)F)cc(C(F)(F)F)c3)C[C@@H]12)c1ccc2[nH]nnc2c1,cell-free assay,1 µM,100
Nc1ncc2c(n1)-c1c([nH]c3ccc(C#CC4CC4)cc13)CCCC2,binding,1 µM,91
c1cnn2ncc(-c3ccnc(N4CCC45COC5)n3)c2c1,binding,1 µM,91
CC1=C(C#N)C(c2ccc3c(c2)c(NC(=O)c2ccccc2C)nn3C)C(C#N)=C(C)N1,cell-free assay,1 µM,100
CCN1CCN(Cc2ccc(C(=O)Nc3ccc(C)c(Oc4ccc5c(c4)CC(=O)N5)c3)cc2C(F)(F)F)CC1,binding,1 µM,100
N[C@@H]1CCN(c2nccc(-c3cnn4ncccc34)n2)C1,binding,1 µM,100
O=C(NCCCN1CCOCC1)c1ccc(Nc2nccc(-c3cc4ccccc4s3)n2)cc1,binding,1 µM,57
CC(=O)N1CCC(c2ccc(C(=O)NC(=N)N)cc2C(F)(F)F)CC1,cell-free assay,1 µM,100
O=C(NCC1CCOCC1)c1n[nH]cc1NC(=O)c1c(F)cccc1F,binding,1 µM,96
COc1ncc2cc3ccccc3nc2c1C#N,cell-free assay,5 µM,100
CN(C)c1ncc(F)c(-c2cnn3ncccc23)n1,binding,1 µM,100
COc1ccc2cc(OCC3(C(=O)O)CN(C(=O)c4ccc(F)cc4)C3)ccc2c1,cell-free assay,1 µM,100
COc1ccnn2ncc(-c3ccnc(N(C)C)n3)c12,binding,1 µM,100
O=C(c1ccc(Nc2ncc(Cl)c(-c3ccc(Cl)s3)n2)cc1)N1CCC(N2CCCC2)CC1,binding,1 µM,46
CNCc1ccccc1-c1csc([C@H](C)Nc2nc(C)nc3cc(OC)c(OC)cc23)c1,cell-free assay,1 µM,100
